Measured values published in ChEMBL document CHEMBL1153767, “Bromoalkoxyxanthones as promising antitumor agents: synthesis, crystal structure and effect on human tumor cell lines” (2009).

Legend:
Format in all cases: functional
MCF7 = test: Antitumor activity against human MCF7 cells expressing estrogen receptor assessed as inhibition of growth after 48 hrs using sulforhodamine B dye; details: MCF7, 48 h
Procedure, shortened: (§1)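 Cells pre-grown 24 h after plating at 1.5 × 10⁵ cells/mL, then exposed 48 h to five serial concentrations from DMSO stocks (DMSO at most 0.5%, vehicle control included). Adherent cells fixed, washed and stained; bound dye solubilized and absorbance read at 492 nm. GI50 (50% inhibition of net growth) from dose–response curve; 3–5 independent experiments in duplicate, mean ± SEM.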

MDA-MB-231 = test: Antitumor activity against human estrogen receptor deficient MDA-MB-231 cells assessed as inhibition of growth after 48 hrs using sulforhodamine B dye; details: MDA-MB-231, 48 h
SF-268 = test: Antitumor activity against human SF268 cells assessed as inhibition of growth after 48 hrs using sulforhodamine B dye; details: SF-268, 48 h; procedure, shortened: as §1
NCI-H460 = test: Antitumor activity against human NCI-H460 cells assessed as inhibition of growth after 48 hrs using sulforhodamine B dye; details: NCI-H460, 48 h
Procedure, shortened: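 NCI-H460 plated at 0.75 × 10⁴ cells/mL, grown 24 h, then treated 48 h with five serial dilutions from DMSO stocks (DMSO at most 0.5%, vehicle control included). After fixing, washing and staining, solubilized dye read at 492 nm. GI50 (50% net growth inhibition) derived from the dose–response curve; 3–5 independent duplicate experiments, mean ± SEM.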

Row | SMILES | GI50 (MCF7) [µM] | GI50 (MDA-MB-231) [µM] | GI50 (SF-268) [µM] | GI50 (NCI-H460) [µM]
1 | O=c1c2ccccc2oc2cccc(OCCCCCCBr)c12 | 22.7 | > 100 | 30.2 | 30.7
2 | O=c1c2ccccc2oc2cccc(OCCCCCCOc3cccc4oc5ccccc5c(=O)c34)c12 | > 100 | > 100 | > 100 | > 100
3 | O=c1c2ccccc2oc2c(O)c(OCCCCCCBr)ccc12 | > 100 | > 100 | > 100 | > 100
4 | O=c1c2ccccc2oc2c(OCCCCCCBr)c(OCCCCCCBr)ccc12 | 20.5 | 56.8 | > 100 | > 100
5 | O=c1c2ccccc2oc2cccc(O)c12 | > 100 | 66 | 70.8 | 84.9
6 | O=C(c1ccccc1O)c1ccc(O)cc1O | 100 | – | > 100 | 91.2
7 | O=c1c2ccccc2oc2c(O)c(O)ccc12 [3,4-DIHYDROXYXANTHONE] | 52.4 | 22.8 | 22.6 | 11.4
8 | COc1cccc2c1C(=O)c1c(O)c3c(c(O)c1C2=O)C[C@@](O)(C(=O)CO)C[C@@H]3O[C@H]1C[C@H](N)[C@H](O)[C@H](C)O1 [DOXORUBICIN] | – | 0.0109 | 0.094 | 0.094
